Results: article PMC10753549 (ACS Omega, 2023)
Counter-ions that a name gives are not always drawn. One block for each compound: values may come before it.

How the values were obtained:
NS2B-NS3 protease = settings: NS2B-NS3 inhibitors; cited from earlier work
ZIKV = settings: read-out: EC50 (anti-ZIKV); in vitro assays; ref Pathak et al. (2020) [49]; cited from earlier work
ZIKV NS3 protease = settings: read-out: IC50 (viral protease); ref Pathak et al. (2020) [49]; cited from earlier work
[1] = test system: brine shrimp (Artemia salina); test: Brine shrimp lethality bioassay
Zika virus strain MR766 = test: Anti-ZIKV viral immunofluorescence assay in Vero cells; type: cell-based, Zika virus (MR766 Africa lineage)
Summary of the method: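 Vero cells kept in DMEM with 10% FBS, 1% penicillin/streptomycin and 2 mM L-glutamine. They were pretreated with test compound at ten concentrations, then infected with MR766 virus stock grown in C6/36 mosquito cells (5 μL inoculum per well). After 24 h the cells were fixed in 4% paraformaldehyde and read by immunofluorescence. Mycophenolic acid was the positive control. EC50 came from 10-point dose–response curves in triplicate. CC50 was measured in uninfected Vero cells, and SI = CC50/EC50.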

[2] = Cytotoxicity assay on Vero cells; type: cell-based; settings: African green monkey, virus-uninfected Vero cells, CC50 (50% cytotoxic concentration), 10-point dose–response curves in triplicate
Summary of the method: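 Vero cells were grown in DMEM with 10% FBS, 1% penicillin/streptomycin and 2 mM L-glutamine. Virus-uninfected cells were exposed to test compound at ten concentrations. CC50 was calculated from the 10-point dose–response curves, run in triplicate.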

Compound: Oc1cccc(-c2c3nc(c(-c4cccc(O)c4)c4ccc([nH]4)c(-c4cccc(O)c4)c4nc(c(-c5cccc(O)c5)c5ccc2[nH]5)CC4)C=C3)c1 [temoporfin]
IC50 (NS2B-NS3 protease): 1.1 µM

Compound: C=C[C@@H]1C[C@]1(NC(=O)[C@@H]1C[C@@H](Oc2ncc(OC)c3ccc(Cl)cc23)CN1C(=O)[C@@H](NC(=O)OC(C)(C)C)C(C)(C)C)C(=O)NS(=O)(=O)C1CC1 [asunaprevir]
EC50 (ZIKV): 4.7 µM
IC50 (ZIKV NS3 protease): 6 µM

Compound: CN1[C@@H]2CC[C@H]1C[C@@H](OC(=O)C(CO)c1ccccc1)C2 (stereo partly shown) [Atropine SO4, Atropine sulfate monohydrate]
nauplii mortality ([1]; after 24 h): below 20%

Compound: CC(C)C[C@H]1C(=O)N2CCC[C@H]2[C@]2(O)O[C@](NC(=O)[C@@H]3C=C4c5cccc6[nH]c(Br)c(c56)C[C@H]4N(C)C3)(C(C)C)C(=O)N12 [bromocriptine]
IC50 (NS2B-NS3 protease): 21.6 µM

Compound: COc1ccc2c(O[C@@H]3C[C@H]4C(=O)N[C@]5(C(=O)NS(=O)(=O)C6CC6)C[C@H]5/C=C\CCCCN(C)C(=O)[C@@H]4C3)cc(-c3nc(C(C)C)cs3)nc2c1C [simeprevir]
IC50 (ZIKV NS3 protease): 2.6 µM

Compound: erythrosine B
IC50 (NS2B-NS3 protease): 1.7 µM

EC50 (Zika virus strain MR766; Zika virus, Vero, 24 h, read-out: EC50 (median effective concentration)): 0.94 µM
Compound: COc1c(C)c2c(c(O)c1C/C=C(\C)CCC(=O)O)C(=O)OC2 [MPA, mycophenolic acid]
SI: Selectivity index (CC50/EC50) (Zika virus strain MR766; ZIKV MR766 / Vero cells): >1063
CC50 [2]: > 1000 µM

Compound: CO[C@@H]1[C@@H](OC(N)=O)[C@@H](O)[C@H](Oc2ccc3c(O)c(NC(=O)c4ccc(O)c(CC=C(C)C)c4)c(=O)oc3c2C)OC1(C)C [novobiocin]
IC50 (NS2B-NS3 protease): 14.2 µM

Compound: COc1ccc2cc3[n+](cc2c1OC)CCc1cc2c(cc1-3)OCO2 [Berberine chloride, berberine chloride]
nauplii mortality ([1]; at 125 μg/mL, 24 h): all the nauplii were dead
LD50 (median lethal dose) ([1]; brine shrimp nauplii, 24 h, probit analysis of 6-point dose (16–500 μg/mL)): 27.0 µg/mL
